Apaf1 inhib: human Apaf-1 inhibition | AID 489030 | O14727 | 330,000 tested, 0.71% active | reconstituted apoptosome caspase-3 activity, DEVD-Rh110 fluorescence | inhibition, % at 20 µM; active means inhibition of at least 40% at 20 µM
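System – cell-free apoptosome with Apaf-1, procaspase-3 and caspase-9 · Buffer or medium – pH 7.5 Hepes buffer with CHAPS, BSA, DTT · Also added – cytochrome c with DEVD-Rh110 · Times – 30 min compound preincubation, 50 min activation, room temperature · Technique – Rh110 fluorescence intensity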
SENP1 inh: inhibitors of human SENP1 SUMO protease catalytic domain | Q9P0U3 | recombinant SENP1 catalytic domain, CyPet-SUMO1-YPet FRET cleavage | inhibition, % at 10 µM | 360,000 tested, 0.21% active | AID 624204;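 active means inhibition at least 30% at 10 µM, raw YFP signal under a set limit, fluorescence ratio 0.5 to 1.5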
Target sequence (Q9P0U3 419-644 limits assumed): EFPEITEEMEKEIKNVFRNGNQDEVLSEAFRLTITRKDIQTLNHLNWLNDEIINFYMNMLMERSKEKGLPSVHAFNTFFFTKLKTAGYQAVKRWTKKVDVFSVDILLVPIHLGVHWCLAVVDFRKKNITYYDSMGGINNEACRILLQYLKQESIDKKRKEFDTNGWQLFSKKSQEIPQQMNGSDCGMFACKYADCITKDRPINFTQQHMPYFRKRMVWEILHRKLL
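Assay system – human recombinant His6-tagged SENP1 catalytic domain enzyme · Input – SENP1 enzyme, 20 pM final · Buffer or medium – Tris pH 8 buffer plus EDTA, NaCl, BME, BSA, NP40, catalase · Schedule – 50 min reaction at room temperature · Technique – FRET read of cyan and yellow fluorescence · Control set – no-enzyme wells low, DMSO-plus-enzyme wells high control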
SENP6 block: inhibitors of human SENP6 protease. Q9GZR1. Recombinant SENP6 catalytic domain, aminoluciferin luminescence. inhibition, % at 10 µM. 330,000 tested, 1.8% active. AID 2599;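 active means inhibition above about 50% at the single tested dose, limit read from the data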
SENP8 block-1: inhibitors of human SENP8 protease; Q96LD8; purified SENP8, Z-RLRGG-aminoluciferin cleavage, luminescence; inhibition, % at 10 µM; AID 2540; 330,000 tested, 1.2% active; in the data active means inhibition above about 50%
SENP8 block-2: inhibitors of human SENP8 protease. recombinant SENP8, Nedd8 substrate fluorescence. inhibition, % at 20 µM. 360,000 tested, 0.64% active. AID 602440; in the data active means inhibition mostly above about 40%, no sharp cut-off; inactive means mostly below about 27%
SENP7 block: blocks the human protease SENP7. Q9BQF6. recombinant SENP7, Z-RLRGG-aminoluciferin luminescence, 40 min. inhibition, % at 5 µM. 330,000 tested, 1.5% active;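 active means inhibition above about 50% at the single test dose, limit read from the data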
Target sequence (Q9BQF6 706-1050 limits assumed): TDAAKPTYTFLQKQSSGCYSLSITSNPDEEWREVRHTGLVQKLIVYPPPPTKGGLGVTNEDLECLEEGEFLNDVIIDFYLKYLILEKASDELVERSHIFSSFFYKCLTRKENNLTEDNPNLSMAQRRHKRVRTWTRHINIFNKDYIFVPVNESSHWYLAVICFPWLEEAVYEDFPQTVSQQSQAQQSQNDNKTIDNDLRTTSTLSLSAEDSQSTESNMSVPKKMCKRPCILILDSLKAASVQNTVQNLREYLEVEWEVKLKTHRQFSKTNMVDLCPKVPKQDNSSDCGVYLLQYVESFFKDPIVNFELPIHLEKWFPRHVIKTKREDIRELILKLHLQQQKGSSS
SENP1 conf: confirmation of human SENP1 SUMO protease inhibitors; shares compounds with SENP1 inh; recombinant SENP1, CyPet-SUMO1-YPet FRET cleavage; inhibition, % at 10 µM; 520 tested, 34% active; AID 651678; in the data active means inhibition mostly above about 35%, no sharp cut-off; inactive means mostly below about 32%
SENP1 kinetic: confirmation of human SENP1 SUMO protease inhibitors, kinetic; shares compounds with SENP1 inh; recombinant SENP1, CyPet-SUMO1-YPet FRET kinetic cleavage; inhibition, % at 10 µM; 520 tested, 26% active; AID 651690; in the data active means inhibition mostly above about 32%, no sharp cut-off; inactive means mostly below about 29%
Numbers stand for hits; i = inactive; nt = no result shown. Shown are actives, neighbours in structure and some others; about 2.9% of the full set was active somewhere.

SMILES | Apaf1 inhib | SENP1 inh | SENP6 block | SENP8 block-1 | SENP8 block-2 | SENP7 block | SENP1 conf | SENP1 kinetic
Cc1cccc(-n2c(SCc3cc(=O)n4ccsc4n3)nc3ccccc32)c1 | i | 31.4 | i | i | i | i | 39.8 | i
CC1=CC(=O)C=C/C1=C(/c1ccc(O)cc1C)c1ccccc1S(=O)(=O)O | i | 35.9 | i | i | i | i | i | i
O=C(COC(=O)c1ccc(Br)cc1)NCCc1ccccc1 | i | i | i | i | i | i | nt | nt
Cc1cccc(C)c1-n1nnnc1-c1nc2cc3ccccc3cc2[nH]c1=O | nt | 62.5 | nt | nt | i | nt | 61.6 | 44.6
Cc1ccnc(NC(=O)CCC(=O)c2cc(C)sc2C)c1 | i | 38.2 | i | i | i | i | i | i
COc1cc(CN2C[C@@H](CO)O[C@@H](n3cnc4c(NCCN(C)C)ncnc43)C2)cc(OC)c1OC | nt | i | nt | nt | i | nt | nt | nt
CC(C)(C)N=Cc1c(O)ccc2oc3c(c12)CCCC3 | i | 30.9 | i | i | i | i | i | i
COc1ccc2oc(C(=O)Nc3nc4ccc(S(C)(=O)=O)cc4s3)c(C)c2c1 | i | i | i | i | i | i | nt | nt
CC(=O)C1=C(C)N=c2s/c(=C/c3ccc4c(c3)OCO4)c(=O)n2C1c1ccc(N(C)C)cc1 (stereo unspecified) | nt | 64.8 | nt | nt | i | nt | i | i
C#CC(CC)(CC)NC(=O)c1cc(S(=O)(=O)N2CCCCC2)ccc1N1CCOCC1 | i | i | i | i | i | i | nt | nt
CC(Oc1ccc2ccccc2c1)C(=O)N/N=C/c1cccnc1 (stereo unspecified) | i | i | i | i | i | i | nt | nt
O=C(Nc1nccs1)c1cc2cc(Cl)ccc2oc1=O | i | 44.6 | i | i | i | i | 96.5 | 82.6
Cc1cccc(C)c1NC(=O)C(C)n1c(-c2ccc(=O)[nH]c2)nc2ccccc21 (stereo unspecified) | nt | 39.7 | nt | nt | i | nt | i | i
Cc1nc(SCC(=O)NCc2ccccc2)c2oc3ccccc3c2n1 | i | i | i | i | i | i | nt | nt
CC1(C)CC(=O)C2=C(C1)Nc1ccccc1NC2c1ccccc1F (stereo unspecified) | i | 36.3 | i | i | i | i | i | i
N#Cc1ccc(-c2nc3ccc(Cl)cn3c2Cc2ccccc2C(F)(F)F)cc1 | nt | 48.5 | nt | nt | i | nt | 54.8 | 45.0
O=C1CCCc2c1cc(C(=O)Nc1ccc(Br)cn1)c(=O)n2-c1ccccc1 | i | 69.8 | i | i | i | i | i | i
O=C(CCNS(=O)(=O)c1ccc(Br)cc1)NCC(c1cccs1)N1CCOCC1 (stereo unspecified) | nt | i | nt | nt | i | nt | nt | nt
CCOc1ccc(Cn2c3ccc(OC)cc3c3nc4ccccc4nc32)cc1OC | i | 41.8 | i | i | i | i | 67.9 | 48.4
CC(=O)c1cccc(-c2ccnc3c2CC(C(=O)Nc2ccc(Cl)c(C(F)(F)F)c2)O3)c1 (stereo unspecified) | nt | i | nt | nt | i | nt | nt | nt
O=[N+]([O-])c1ccc(C=NNc2ccc(S(=O)(=O)O)cc2)cc1 | nt | 73.3 | nt | nt | i | nt | i | i
O=[N+]([O-])c1ccc(Oc2cccc3cccnc23)c([N+](=O)[O-])c1 | i | 76.2 | i | i | i | i | i | i
COc1ccccc1Cc1c(-c2ccc(Cl)cc2)nc2ccc(Br)cn12 | nt | 42.0 | nt | nt | i | nt | i | i
Cn1c(=O)oc2cc(S(=O)(=O)NCc3ccc(C(=O)O)cc3)ccc21 | i | 28.3 | i | i | i | i | i | i
COc1cc(O)c(C=Nc2ccccc2NS(=O)(=O)c2ccc(C)cc2)c(OC)c1 | nt | 51.1 | nt | nt | i | nt | 74.0 | 67.2
SMILES | Apaf1 inhib | SENP1 inh | SENP6 block | SENP8 block-1 | SENP8 block-2 | SENP7 block | SENP1 conf | SENP1 kinetic
Cn1c(=O)oc2cc(S(=O)(=O)Nc3ccc(C(=O)O)cc3)ccc21 | nt | i | nt | nt | i | nt | nt | nt
CCN(CC(=O)Nc1ccc(OC)cc1)CC(=O)N1CC(=O)Nc2ccccc21 | i | i | i | i | i | i | nt | nt
NC(N)=NCCCS(=O)(=O)Nc1ccc(Nc2c3ccccc3nc3cc([N+](=O)[O-])ccc23)cc1 | nt | 51.2 | nt | nt | i | nt | i | i
Cc1nc2ccc(NS(=O)(=O)c3ccc(F)cc3F)cc2s1 | i | 57.8 | i | i | i | i | 37.3 | i
CCOc1ccc(NC(=O)C(C)NC(=O)c2ccccc2Cl)cc1S(=O)(=O)N1CCCC1 (stereo unspecified) | i | i | i | i | i | i | nt | nt
Cc1ccc(CC(=O)Nc2ccc(Cl)cn2)cc1 | i | i | i | i | i | i | nt | nt
COc1cc2cc(C)c(SCC(=O)N3CCOCC3)nc2cc1OC | i | 32.5 | i | i | i | i | i | i
COc1ccc(C(=O)C(=O)N2CCN(C(=O)OCc3ccccc3)CC2)cc1 | nt | i | nt | nt | i | nt | nt | nt
CC(=O)c1ccc(NC(=O)c2cc3ccccc3o2)cc1 | i | i | i | i | i | i | nt | nt
CC(=O)Nc1ccc(SCCN2CC[C@@H](C(C)(C)C)CCC2=O)cc1 | i | i | i | i | i | i | nt | nt
CNc1nc(-c2ccc([N+](=O)[O-])cc2)cs1 | i | 43.8 | i | i | i | i | i | i
O=C(NCc1ccccc1Cl)c1[nH]c(C(F)(F)F)nc1-c1ccccc1 | nt | i | nt | nt | i | nt | nt | nt
O=c1cc(-c2ccc(O)c(O)c2)oc2cc(O)cc(O)c12 | i | i | i | i | i | i | nt | nt

Compound activity from PubChem.
